From ChEMBL document CHEMBL1145996 (J Med Chem, 2003)
The source made the active and inactive calls. The rule behind the calls is not given here.

Columns and labels:
Type in all cases: functional, organism-based
Leishmania donovani [1] = test: Antileishmanial activity of compound against leishmania donovani was determined in luciferase assay; Not active
Plasmodium falciparum [2] = test: In vitro antimalarial activity against chloroquine-sensitive Plasmodium falciparum D6 Sierra Leone
Plasmodium falciparum [3] = test: In vitro antimalarial activity against chloroquine-resistant Plasmodium falciparum W2 Indochina
Summary of the method: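 Asynchronous P. falciparum cultures (2% hematocrit, 2% parasitemia) given compound dilutions in DMSO or RPMI-1640, incubated 48 h at 37°C under 90% N2/5% CO2/5% O2 in humidified chamber. Growth read as parasite lactate dehydrogenase activity with Malstat reagent. At least six concentrations, each in duplicate; medium and RBC controls on each plate.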

Leishmania donovani [4] = test: Antileishmanial activity of compound against leishmania donovani was determined in luciferase assay
Summary of the method: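 Transgenic Leishmania donovani promastigotes expressing firefly luciferase, 2×10^6 cell/mL, exposed to compound dilutions in 96-well plates at 26°C for 72 h; growth read by luciferase luminescence (Steady Glo). At least six concentrations, each in duplicate; mean values used for growth inhibition curves and IC50. Pentamidine and amphotericin B as standards.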

SMILES | NA (Leishmania donovani [1]) | IC50 (Plasmodium falciparum [2]) | IC50 (Plasmodium falciparum [3]) | IC50 (Leishmania donovani [4])
C[C@@H]1CC[C@H]2[C@@H](CCCc3ccc(S(C)(=O)=O)cc3)C(=O)O[C@@H]3O[C@@]4(C)CC[C@@H]1[C@]32O4 | inactive |  |  | 
C[C@@H]1CC[C@H]2[C@@H](C)C(=O)O[C@@H]3OC(C)(C)OO[C@@]32C1 | inactive |  |  | 
C[C@@H]1CC[C@H]2[C@@H](C)C(=O)O[C@@H]3O[C@@]4(C)CC[C@@H]1[C@]32O4 | inactive |  |  | 
C[C@@H]1CC[C@H]2[C@H](CCCc3cc(C(F)(F)F)cc(C(F)(F)F)c3)C(=O)O[C@@H]3O[C@@]4(C)CC[C@@H]1[C@]32OO4 | inactive | 12.6 nM | 8.2 nM | 
C[C@@H]1CC[C@H]2[C@@H](CCCc3ccc(N(C)C)cc3)CO[C@@H]3O[C@@]4(C)CC[C@@H]1[C@]32OO4 |  | 16.5 nM | 14.3 nM | 36 µM
C[C@@H]1CC[C@H]2[C@@H](CCCc3cc(C(F)(F)F)cc(C(F)(F)F)c3)C(=O)O[C@@H]3O[C@@]4(C)CC[C@@H]1[C@]32O4 | inactive |  |  | 
C[C@@H]1CC[C@H]2[C@@H](CCCc3cccc(Cl)c3)CO[C@@H]3O[C@@]4(C)CC[C@@H]1[C@]32O4 | inactive |  |  | 
C[C@@H]1CC[C@H]2[C@@H](CCCc3cc(C(F)(F)F)cc(C(F)(F)F)c3)C(=O)O[C@@H]3O[C@@]4(C)CC[C@@H]1[C@]32OO4 |  | 18.8 nM | 16 nM | 14.4 µM
C[C@@H]1CC[C@H]2[C@@H](CCCc3ccccc3)C(=O)O[C@@H]3O[C@@]4(C)CCC1[C@]32OO4 (stereo partly specified) |  | 4.7 nM | 1.3 nM | 11.6 µM
CC1(C)OO[C@]23CCCC[C@H]2[C@@H](CC(=O)O)C(=O)O[C@@H]3O1 | inactive |  |  | 
C[C@@H]1CC[C@H]2[C@@H](CCCc3cc(C(F)(F)F)cc(C(F)(F)F)c3)C(O)O[C@@H]3O[C@@]4(C)CC[C@@H]1[C@]32OO4 (stereo partly specified) | inactive |  |  | 
C[C@@H]1CC[C@H]2[C@@H](CCCc3ccc(C(F)(F)F)cc3)CO[C@@H]3O[C@@]4(C)CC[C@@H]1[C@]32O4 | inactive |  |  | 
CSc1ccc(CCC[C@H]2C(=O)O[C@@H]3O[C@@]4(C)CCC5[C@H](C)CC[C@@H]2[C@]53OO4)cc1 (stereo partly specified) |  | 43.9 nM | 50.8 nM | 1.4 µM
C[C@@H]1CC[C@H]2[C@@H](CCCc3ccc(N(C)C)cc3)C(=O)O[C@@H]3O[C@@]4(C)CCC1[C@]32OO4 (stereo partly specified) |  | 27.8 nM | 11.3 nM | 1.9 µM
